This is a sample that favours compounds with a hit; in the whole collection about 5.4% have one here.
SKKanGAS inh – SKKanGAS growth inhibition. S. pyogenes SKKanGAS, kanamycin growth, BacTiter-Glo, 6 h. inhibition, % at 7.5 µM. hit rate 1.3% among 300,000. AID 1662;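 active = mean replicate score, as percent of positive control median, at least 50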;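 note: strain carries kanamycin resistance gene driven by streptokinase promoter and grows in 40 µg/ml kanamycin; loss of luminescence reflects streptokinase promoter inhibition or plain growth inhibition; 0% = median of DMSO wells and 100% = positive control at its reference dose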
T cruzi repl – blocks replication of Trypanosoma cruzi | hit rate 1.4% among 300,000 | AID 1885 | inhibition, % (no concentration beside the values) | T. cruzi beta-gal in NIH3T3, luminescence, 90 h;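 active = mean inhibition across valid replicates above about 55%, limit read from the data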;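 note: signal also drops with host cell toxicity which is not excluded here; 0% = plate median of DMSO wells and 100% = zero luminescence signal; higher percent means less beta-gal luminescence so fewer parasites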
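Read-out: Parasite load inhibition, % | Test system: Mouse NIH/3T3 fibroblasts infected with β-gal-expressing T. cruzi Tulahuen C4 | Amount: 5,000 cells/well | Medium: DMEM, 2% fetal bovine serum | Signal: GalScreen β-gal luminescence, detergent lysis, 60 min | Timing: 3 h attach, ≥90 h co-culture | Also added: Tulahuen C4 trypomastigotes, 5000/well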
CSC inhib – cancer stem cell inhibition. cancer stem cell-like cells viability, luminescence. inhibition, % at 7.5 µM. hit rate 1.1% among 300,000; in the data active = inhibition above about 75%; tested in HMLE shEcad cells
Mdm2-MdmX inh – human Mdm2/MdmX binding inhibition; O15151+Q00987; hit rate 3% among 330,000; SaOS-2 split-luciferase Mdm2/MdmX complementation, luminescence; inhibition, % at 8 µM; AID 485346;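 active = inhibition of at least 50% at 8 µM in the primary screen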
Target sequence (O15151 whole entry, looked up): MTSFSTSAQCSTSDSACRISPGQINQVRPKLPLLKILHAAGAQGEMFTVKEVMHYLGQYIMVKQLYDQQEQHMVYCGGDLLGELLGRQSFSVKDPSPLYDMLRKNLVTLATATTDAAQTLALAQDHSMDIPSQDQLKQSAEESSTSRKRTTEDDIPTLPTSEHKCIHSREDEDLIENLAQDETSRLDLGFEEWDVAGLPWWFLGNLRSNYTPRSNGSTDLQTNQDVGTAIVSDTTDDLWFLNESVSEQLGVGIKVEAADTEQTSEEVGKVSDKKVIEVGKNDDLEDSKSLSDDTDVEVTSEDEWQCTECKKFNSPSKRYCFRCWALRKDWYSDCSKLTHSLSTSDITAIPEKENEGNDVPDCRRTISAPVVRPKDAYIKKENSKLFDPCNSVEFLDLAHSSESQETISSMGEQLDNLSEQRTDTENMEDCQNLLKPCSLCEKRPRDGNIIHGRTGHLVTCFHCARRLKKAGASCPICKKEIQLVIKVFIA
Target sequence (Q00987 whole entry, looked up): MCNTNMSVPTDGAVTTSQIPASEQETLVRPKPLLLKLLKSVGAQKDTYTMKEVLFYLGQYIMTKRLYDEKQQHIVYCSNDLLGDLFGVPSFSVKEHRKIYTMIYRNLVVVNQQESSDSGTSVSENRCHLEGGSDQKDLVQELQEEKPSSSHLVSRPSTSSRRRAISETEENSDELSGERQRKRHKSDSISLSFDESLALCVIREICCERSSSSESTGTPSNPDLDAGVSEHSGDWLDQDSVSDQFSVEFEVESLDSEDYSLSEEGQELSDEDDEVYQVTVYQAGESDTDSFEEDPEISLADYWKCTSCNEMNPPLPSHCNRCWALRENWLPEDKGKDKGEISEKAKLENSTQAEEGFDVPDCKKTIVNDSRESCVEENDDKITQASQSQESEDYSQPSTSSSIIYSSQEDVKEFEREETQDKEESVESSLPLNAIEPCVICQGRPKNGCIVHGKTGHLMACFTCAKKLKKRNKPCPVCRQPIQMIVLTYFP
aSyn 5UTR inh – MLPCN primary screen, SNCA 5' untranslated region; alpha-synuclein 5'UTR reporter, inhibitor activity; inhibition, % (tested at 7.5 µM); hit rate 0.82% among 300,000; AID 1813; in the data active = inhibition above about 60%;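 note: H4 neuroglioblastoma cells stably carrying SNCA 5'UTR luciferase fusion; 0% = DMSO wells and 100% = positive control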
* hit, by the source's call.

For N#CCCn1cc(/C=N/NC(N)=S)c(-c2ccc(-c3ccccc3)cc2)n1 the results were SKKanGAS inh 39.8, T cruzi repl 63.3*, CSC inhib 13.8, Mdm2-MdmX inh 41.2 and aSyn 5UTR inh 26.8.
Screening O=C(CN1C(=O)C(=O)N(Cc2ccccc2)C1=O)Nc1ccc(F)c(Cl)c1 returned SKKanGAS inh -2.8, T cruzi repl -3.3, CSC inhib -5.6, Mdm2-MdmX inh -41.9 and aSyn 5UTR inh 5.0.
`O=C(Nc1ccc2c(c1)OCO2)c1cc(-c2cccc(O)c2)on1` gave SKKanGAS inh 11.8, T cruzi repl 4.2, CSC inhib 100.2*, Mdm2-MdmX inh -69.1 and aSyn 5UTR inh 24.0.
`CCNC(=S)N(CCc1c(C)[nH]c2ccc(Cl)cc12)Cc1ccco1` gave SKKanGAS inh -5.5, T cruzi repl 71.9*, CSC inhib -1.6, Mdm2-MdmX inh 40.8 and aSyn 5UTR inh -32.5.
Screening Nc1ncnc2c1ncn2[C@@H]1O[C@H](CNC(=O)[C@@H]2CCC(=O)N2)[C@@H](O)[C@H]1O returned Mdm2-MdmX inh 25.6.
`CCn1ccc2cc(OC)ccc2c1=S` gave SKKanGAS inh -13.2, T cruzi repl -6.4, CSC inhib -12.0, Mdm2-MdmX inh 44.3 and aSyn 5UTR inh -7.0.
Screening CCOC(=O)c1c(-c2ccccc2)oc2ccc(OC(C)C(=O)O)cc12 (centres undefined) returned SKKanGAS inh -6.0, T cruzi repl -3.5, CSC inhib 11.8, Mdm2-MdmX inh -27.6 and aSyn 5UTR inh 2.0.
Screening Cc1cc(Cl)c(OCCOCCN2CCCC(C)C2)c(Br)c1 (centres undefined) returned SKKanGAS inh 0.3, T cruzi repl 72.7*, Mdm2-MdmX inh 12.3 and aSyn 5UTR inh -24.3.
CC(OC(=O)c1cccs1)C(=O)NC1CCCCC1C (centres undefined) was read as CSC inhib 95.8* and Mdm2-MdmX inh 8.5.
Screening COCCC(=O)NC1CCCc2c1cnn2-c1cccc(C)c1C (centres undefined) returned SKKanGAS inh -7.1, T cruzi repl -11.8, CSC inhib -4.3, Mdm2-MdmX inh 2.4 and aSyn 5UTR inh 3.4.
For CC1CCN(C(=O)C2CCN(S(=O)(=O)c3cccc4nsnc34)CC2)CC1 the results were SKKanGAS inh -7.5, T cruzi repl 1.5, CSC inhib -4.1, Mdm2-MdmX inh -0.8 and aSyn 5UTR inh 4.1.
For Cc1cc(C)c(C(=O)Nc2ccc(Br)c(C(F)(F)F)c2)c(C)c1 the results were SKKanGAS inh 71.6*, T cruzi repl 22.6, CSC inhib 2.9, Mdm2-MdmX inh 43.4 and aSyn 5UTR inh 7.5.
`CC(=O)Nc1cc(OC(C)=O)c2nonc2c1OC(C)=O` gave CSC inhib 105.9* and Mdm2-MdmX inh 47.7.
Screening CCCOc1ccc(-c2nn(-c3ccccc3)cc2/C=C2\SC(N)=NC2=O)cc1C returned SKKanGAS inh 16.5, T cruzi repl 55.7*, CSC inhib 34.1, Mdm2-MdmX inh 7.3 and aSyn 5UTR inh 1.8.
For Cc1cc(C)nc(NS(=O)(=O)c2ccc(NC(=O)C3(c4ccccc4)CCCC3)cc2)n1 the results were SKKanGAS inh 10.9, T cruzi repl 5.5, CSC inhib 1.4, Mdm2-MdmX inh 11.3 and aSyn 5UTR inh -13.3.
O=C(c1ccc([N+](=O)[O-])cc1)N1CCN(c2cccc3[nH]ccc23)CC1 was read as SKKanGAS inh -5.1, T cruzi repl 21.7, CSC inhib 26.0, Mdm2-MdmX inh -3.7 and aSyn 5UTR inh 7.6.
Cn1c(=O)c(C(=O)COC(=O)c2cc(C(F)(F)F)nc3ccccc23)c(N)n(Cc2ccccc2)c1=O was read as SKKanGAS inh 29.7, T cruzi repl 39.4, CSC inhib -15.3, Mdm2-MdmX inh 43.9 and aSyn 5UTR inh 11.7.
For Cc1noc(C)c1NC(=O)N(C)C[C@H]1Oc2ccc(NC(=O)Nc3ccc(C(F)(F)F)cc3)cc2C(=O)N([C@H](C)CO)C[C@@H]1C the results were CSC inhib -12.2 and Mdm2-MdmX inh -12.7.
`c1ccc(-c2ncc3c(ccc4ccccc43)n2)cc1` gave SKKanGAS inh -14.4, T cruzi repl -15.6, Mdm2-MdmX inh -14.4 and aSyn 5UTR inh 68.1*.
For Nc1ccccc1N=Cc1ccc(-c2cccc(Cl)c2)o1 the results were SKKanGAS inh -4.7, T cruzi repl 43.5, CSC inhib 76.6*, Mdm2-MdmX inh -19.3 and aSyn 5UTR inh -145.1.
For O=C(Cc1ccc(Br)cc1)N1CCN(C(=O)c2ccco2)CC1 the results were SKKanGAS inh 0.3, T cruzi repl -3.7, CSC inhib -0.6, Mdm2-MdmX inh -7.1 and aSyn 5UTR inh -1.1.
Cc1nn(-c2ccccc2)c(Cl)c1/C=C1\SC(=S)N(CCCCCC(=O)O)C1=O was read as SKKanGAS inh 80.2*, T cruzi repl 3.8, CSC inhib 17.2, Mdm2-MdmX inh 19.1 and aSyn 5UTR inh -17.6.
`CSCCC(NC(=O)c1ccco1)C(=O)N1CCN(c2ccccc2O)CC1` (centres undefined) gave CSC inhib -16.5.
Screening Cc1ccc(C(=O)Nc2nc(C)c(C(=O)Nc3ccc4c(c3)CCC4)s2)cc1 returned SKKanGAS inh 32.5, T cruzi repl -26.6, CSC inhib 80.5*, Mdm2-MdmX inh 14.7 and aSyn 5UTR inh -23.3.
`COc1cccc(/C=N/NC(=O)c2cc3c(OC)cccc3[nH]2)c1O` gave SKKanGAS inh -4.1, T cruzi repl -1.5, Mdm2-MdmX inh 11.4 and aSyn 5UTR inh 85.5*.
COCc1nnc(NC(=O)C2CC(=O)N(c3ccc(C)c(Cl)c3)C2)s1 (centres undefined) was read as SKKanGAS inh -3.6, T cruzi repl -0.8, CSC inhib -17.2, Mdm2-MdmX inh -8.7 and aSyn 5UTR inh -15.6.
For Cc1ccc(S(=O)(=O)NC(=O)c2ccc(-c3ccc(-c4ccccc4)cc3)o2)c(C)c1 the results were SKKanGAS inh 25.4, T cruzi repl -15.8, CSC inhib 81.7*, Mdm2-MdmX inh 10.6 and aSyn 5UTR inh 13.0.
For CN1CCN(c2c(F)cc3c(=O)c(C(=O)O)cn4c3c2OCN4C)CC1 the results were SKKanGAS inh 104.1*, T cruzi repl -1.4, CSC inhib -6.3, Mdm2-MdmX inh 10.7 and aSyn 5UTR inh -20.0.
CC(CCN(C)C)OC(=O)c1ccc(C(C)c2ccccc2)o1 (centres undefined) was read as SKKanGAS inh -0.9, T cruzi repl 71.6*, CSC inhib 46.5, Mdm2-MdmX inh 3.7 and aSyn 5UTR inh -36.7.
`O=C(CN1CCCCCC1)N/N=C/c1cccc(Cl)c1Cl` gave SKKanGAS inh -4.4, T cruzi repl -7.1, CSC inhib -12.8, Mdm2-MdmX inh -5.0 and aSyn 5UTR inh -25.0.
For CC(=O)[C@@]1(O)CC[C@H]2[C@@H]3CCC4=CC(=O)CC[C@]4(C)[C@H]3CC[C@@]21C the results were SKKanGAS inh -3.8, T cruzi repl 3.9, CSC inhib -13.4, Mdm2-MdmX inh -17.6 and aSyn 5UTR inh 8.9.
COc1ccc2[nH]cc(CCNC(=O)C3CCCO3)c2c1 (centres undefined) was read as SKKanGAS inh -7.9, T cruzi repl -16.0, CSC inhib 4.7, Mdm2-MdmX inh 0.3 and aSyn 5UTR inh 5.1.
